Experimental data from ChEMBL document CHEMBL6134796, “Development and Evaluation of Indole-Based Phospholipase D Inhibitors for Lung Cancer Immunotherapy” (J Med Chem, 2025).
Activity calls are given as the source filed them. No cut-off for these calls is given here.

Experiments:
[1] = molecular target: T1, Phospholipase D1 (Mus musculus) (UniProt Q9Z280); test: In vivo inhibition of PLD1 in male C57BL/6 mouse allografted with mouse Lewis lung carcinoma cell line assessed as reduction in PD-L1 expression at 10 mg/kg, po by immunofluorescence analysis; type: functional, organism-based
T1 sequence (whole entry): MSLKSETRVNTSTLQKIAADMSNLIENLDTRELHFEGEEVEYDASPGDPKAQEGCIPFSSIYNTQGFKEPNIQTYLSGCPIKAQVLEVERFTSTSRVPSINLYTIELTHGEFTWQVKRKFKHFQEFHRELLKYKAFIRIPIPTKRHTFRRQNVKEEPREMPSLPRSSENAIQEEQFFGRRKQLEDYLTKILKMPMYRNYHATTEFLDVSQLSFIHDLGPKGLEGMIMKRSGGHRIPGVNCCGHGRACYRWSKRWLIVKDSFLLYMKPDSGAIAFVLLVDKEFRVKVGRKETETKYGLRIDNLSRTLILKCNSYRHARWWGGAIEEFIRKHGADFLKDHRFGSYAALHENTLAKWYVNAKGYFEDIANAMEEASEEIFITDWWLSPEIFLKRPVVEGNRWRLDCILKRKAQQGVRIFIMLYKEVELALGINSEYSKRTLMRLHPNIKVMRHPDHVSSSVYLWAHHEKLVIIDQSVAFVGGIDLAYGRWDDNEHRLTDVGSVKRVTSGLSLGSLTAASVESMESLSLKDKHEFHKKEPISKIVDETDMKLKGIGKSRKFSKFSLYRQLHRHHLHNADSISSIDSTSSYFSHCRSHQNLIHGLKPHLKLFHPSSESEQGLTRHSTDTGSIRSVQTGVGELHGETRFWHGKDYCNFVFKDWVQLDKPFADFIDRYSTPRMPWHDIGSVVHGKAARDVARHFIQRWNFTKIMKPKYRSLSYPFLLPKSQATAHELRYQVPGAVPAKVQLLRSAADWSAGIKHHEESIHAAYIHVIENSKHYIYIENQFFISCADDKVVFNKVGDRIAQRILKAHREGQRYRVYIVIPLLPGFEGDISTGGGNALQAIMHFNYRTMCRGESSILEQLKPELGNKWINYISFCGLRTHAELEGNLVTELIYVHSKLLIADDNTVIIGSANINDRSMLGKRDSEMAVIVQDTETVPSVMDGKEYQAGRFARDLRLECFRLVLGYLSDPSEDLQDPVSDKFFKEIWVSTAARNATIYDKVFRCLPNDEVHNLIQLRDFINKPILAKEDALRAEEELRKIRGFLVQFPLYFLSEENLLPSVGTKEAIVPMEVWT

[2] = molecular target: T1, Phospholipase D1 (Mus musculus); test: In vivo inhibition of PLD1 in male C57BL/6 mouse allografted with mouse Lewis lung carcinoma cell line assessed as reduction in CD47 expression at 10 mg/kg, po by immunofluorescence analysis; type: functional, organism-based
[3] = tested on: Lewis lung carcinoma cell line; test: Antitumor activity against mouse Lewis lung carcinoma cell line allografted in […] male C57BL/6 mouse model assessed as reduction in cell proliferation at 10 mg/kg, po measured every other day for 3 weeks; type: functional, organism-based
[4] = tested on: Lewis lung carcinoma cell line; test: Antitumor activity against mouse Lewis lung carcinoma cell line allografted in […] male C57BL/6 mouse model assessed as increase in cell apoptosis at 10 mg/kg, po measured every other day for 3 weeks; type: functional, organism-based
[5] = Inhibition of PLD in human A549 cells measured after 1 hr by amplex red phospholipase D assay; type: cell-based
[6] = tested on: HCT-116; test: Cytotoxicity against human HCT-116 cells assessed as inhibition of cell growth incubated for 48 hrs by WST-1 assay; type: functional, cell-based; details: HCT-116, 48 h
[7] = tested on: Mus musculus; test: In vivo inhibition of KRAS activation in male C57BL/6 mouse allografted with mouse Lewis lung carcinoma cell line assessed as decrease in IKBalpha phosphorylation at 10 mg/kg, po; type: functional, organism-based
[8] = tested on: A549; test: Downregulation of CD24 expression in human A549 cells by flow cytometry analysis; type: functional, cell-based
In short: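 A549 cells treated with compound. Surface "don't eat-me" and "eat-me" markers measured by flow cytometry.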

[9] = tested on: A549; test: Synergistic antiproliferative activity against human A549 cells assessed as reduction in cell proliferation measured up to 48 hrs in presence of gemcitabine by IncuCyte real-time imaging
[10] = tested on: HCT-116; test: Residual PLD activity in human HCT-116 cells at 10 uM measured after 1 hr by amplex red phospholipase D assay as % of control
[11] = tested on: A549; test: Inhibition of PLD1 F789A mutant (unknown origin) overexpressed in human A549 cells; type: cell-based
In short: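 A549 cells transfected with wild-type PLD1, PLD1 mutants (L425A, F614A, F789A) or PLD2, then compound-treated. PLD activity measured as [3H]phosphatidylbutanol formed in the presence of 1-butanol after [3H]myristic acid labeling, expressed as % of total lipid cpm. At least three independent experiments.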

## O=C(CCc1c[nH]c2ccccc12)Nc1cc(C(F)(F)F)cc(C(F)(F)F)c1
[1]
  inhibition: Active
[2]
  inhibition: Active
[3]
  Activity: Active
[4]
  Activity: Active
[5]
  IC50: 1.97 µM
[6]
  IC50: 29 µM
[7]
  inhibition: Active
[8]
  Activity: Active
[9]
  Activity: Active
[10]
  level, % of control: 26.6%
[11]
  inhibition: inactive
